# Diaph act CS – activates diaphorase or chemically reduces, flagging diaphorase assay artifacts. Diaphorase/resazurin coupled assay, resorufin fluorescence, 16 min; hits give high values; 1 = vehicle wells, 0 = NADH-free wells. activation factor at 20 µM. 190,000 compounds, 0.005% hits. AID 1229;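 active = diaphorase activity raised at least twofold by the compound at 20 µM; inactive = activation factor below 2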
#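 Material: purified diaphorase enzyme from Clostridium kluyveri / Medium: HEPES pH 7.4 buffer with MgCl2 and Tween 20 / Schedule: enzyme reaction of 16 min at room temperature / Measured by: resorufin fluorescence, excitation 544 nm, emission 590 nm / Evaluation: rise in resorufin formation, marking diaphorase activation or chemical reduction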
# G6PDH counter – counter-screen for G6PDH assay hits: L. mesenteroides G6PDH inhibition. Purified L. mesenteroides G6PDH, diaphorase/resazurin coupled fluorescence, 45 min. inhibition, % at 5 µM. 200,000 compounds, 0.12% hits. AID 1020; in the data active = inhibition above about 50%
# Diaph inh CS – diaphorase inhibition or chemical oxidation counter-screen. inhibition, % at 20 µM. diaphorase resazurin-to-resorufin fluorescence, NADH, 16 min; bacterial (C. kluyveri) enzyme, not human. 190,000 compounds, 0.69% hits. AID 1217;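 active = primary screen inhibition at 20 µM above a set limit, cut at about 50% in these data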;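 also: plate controls were DMSO with full reaction for no effect and wells lacking NADH for full effect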
#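 Test system: diaphorase enzyme from Clostridium kluyveri; amount: diaphorase at 0.14 U/mL in enzyme working solution; detection: fluorescence of resorufin formed from resazurin, Ex 544/Em 590 nm; times: reaction incubation of 16 min at room temperature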
# HKDC1 inhibitor – HKDC1 (human) hexokinase inhibition; 340,000 compounds, 0.16% hits; AID 493160; Q2TB90; recombinant HKDC1, G6PDH/diaphorase resazurin coupled fluorescence; inhibition, % at 20 µM;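 active = inhibition above about 35% when tested at 20 µM, limit read from the data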;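 also: plate controls were DMSO wells with enzyme for no effect and DMSO wells lacking enzyme for full effect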
#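 Material: recombinant HKDC1 hexokinase; Amount: HKDC1 at 5 µg/mL; Medium: Tris pH 8.0 buffer with MgCl2, Tween-20, BSA, BME; Schedule: 90 min reaction incubation at room temperature, dark; Technique: coupled resazurin fluorescence, excitation 525 nm, emission 613 nm.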
# PfGluPho inh – PfG6PD (Plasmodium falciparum) enzyme inhibition. AID 504690. inhibition, % at 20 µM. PfGluPho enzyme, NADPH resazurin-diaphorase fluorescence. 350,000 compounds, 0.78% hits;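 active = inhibition reaching at least a set limit at 20 µM in the primary screen, cut at about 59% in these data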;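 also: 0% = DMSO wells with substrate and 100% = DMSO wells lacking glucose-6-phosphate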
# Active calls of the source: *; x = not tested or not shown. Shown are actives, neighbours in structure and some others; about 1.3% of the full set was active somewhere.
SMILES,Diaph act CS,G6PDH counter,Diaph inh CS,HKDC1 inhibitor,PfGluPho inh
CCN(CC)S(=O)(=O)c1cccc(-c2n[nH]c(=S)n2/N=C/c2ccc(OC(F)F)cc2)c1,0.5,-24,53*,-3,0
N#Cc1c(NCCN)nc(NCc2ccccc2)c2c1CCN(Cc1ccccc1)C2,1.1,8,-9,0,6
Cc1nc2c(C(=O)NCCC(C)C)c[nH]n2c(=O)c1Cl,0.7,0,28,6,2
CC(=O)OCCCNc1cc(SCc2ccco2)c2nonc2c1[N+](=O)[O-],0.1,-13,87*,9,54
COc1cc([N+](=O)[O-])ccc1-c1ccc(/C=N\n2cnnc2)o1,x,x,x,1,4
O=C(O)c1cc(-c2ccc(/C=C3/SC(=S)N(Cc4ccccc4)C3=O)o2)ccc1Cl,0.5,17,52*,6,-6
Cc1cccc(C(=O)N=c2c(C#N)cc3c(=O)n4cccc(C)c4nc3n2Cc2ccco2)c1,0.4,15,60*,32,33
COC(=O)CCCC1=CC2=CC(=O)C(C)(OC(=O)c3cccs3)C(=O)C2=CN1C1CCCC1 (centres undefined),x,x,x,15,44
CN(C)c1ccc(C2OC(=O)C3(CCCC3)C(=O)C2(C)C)cc1 (centres undefined),0.9,2,14,4,2
O=C(c1ccc(S(=O)(=O)N2CCCC2)cc1)N1CCCCC1,x,x,x,-4,0
Nc1ccc2nc(-c3ccc(Cl)cc3)[nH]c2c1,0.9,4,10,10,35
CCCn1ncc([C@@H]2C[C@H]3CN(Cc4cccc(Cl)c4)C(=O)[C@]34CCCN24)c1C,0.4,3,60*,8,-5
Cc1cc(C)c(NC(=O)C2CCC(=O)N2)c(C)c1 (centres undefined),0.9,9,10,12,-3
S=C(Nc1ccc(N2CCOCC2)cc1)Nc1ccc2nc(-c3ccco3)c(-c3ccco3)nc2c1,0.4,40,64*,17,59
O=C(Nc1ccc(N2CCOCC2)cc1)c1ccc2nc(-c3ccco3)c(-c3ccco3)nc2c1,0.7,-60,30,-3,14
COc1ccc(OC)c(C2CC(=O)N3CN(c4ccccc4)CSC3=C2C#N)c1 (centres undefined),0.6,10,38,12,81*
O=C(CCCC(=O)N(CC(=O)NC1CCCCC1)Cc1ccc2c(c1)OCO2)Nc1ccccn1,1,-8,0,-3,-2
CCOC(=O)c1c(NC(=O)CSc2nnc3c(Cl)cc(Cl)cn23)sc2c1CCC2,0.3,-20,69*,26,26
CCCCC(CC)C(=O)NCC(C)NC(=O)C(CC)CCCC (centres undefined),0.9,10,11,-7,-4
O=C(O)CCCN1C(=O)/C(=C\C(Cl)=C\c2ccccc2)SC1=S,x,x,x,44*,-13
Cc1cc(NC(=O)c2ccc(-c3ccccc3[N+](=O)[O-])o2)no1,x,x,x,3,10
O=[N+]([O-])C1=CC=C2C(=NC3(CCCCC3)N2O)C1=NCCO,0.2,24,76*,9,19
Oc1ccc2ccccc2c1C=Nc1ccc(Cl)cn1,0.4,58*,62*,21,39
N#Cc1ccccc1S(=O)(=O)N1CCN(C(=O)[C@@H]2CCCN2C(=O)c2cccs2)CC1,x,x,x,-4,2
CCOc1ccccc1NC(=O)CCS(=O)(=O)c1cccs1,x,x,x,-3,-5
CC(C)(C)OC(=O)N(CCc1ccccc1)Cc1ccccc1OCc1cccc(NC(=O)C2CCC2)c1,x,x,x,10,14
O=C(CSC1=NCCN1)Nc1cccc([N+](=O)[O-])c1,1,0,-2,-10,14
CCc1nc(SCc2ccc(Cl)cc2)n[nH]1,0.4,5,64*,5,53
O=C(/C=C/c1ccc(Br)o1)OCc1nc2ccsc2c(=O)[nH]1,x,x,x,58*,48

# Screening data deposited in PubChem by Sanford-Burnham Center for Chemical Genomics.
